Source: PubChem BioAssay
V-ATPase pHluor – alters yeast V-ATPase proton transport; S. cerevisiae, pHLuorin cytosolic pH fluorescence; response, % at 10 µM; 0.37% of 350,000 active; in the data active = response mostly above about 7.3%, no sharp cut-off; inactive = mostly below about 5.4%; also: actives read high
Env fusion inh – inhibitors of HIV Env-mediated cell fusion; HeLa-JRFL Env/CEM21 cell fusion, luciferase; inhibition, % at 12.3 µM; 1.1% of 360,000 active;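 active = mean replicate inhibition score of at least 50 and every replicate individually at or above 50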
GalR3 antagonist – antagonists of human GalR3; O60755; HEK293 GalR3-CNG cAMP membrane potential fluorescence; galR3 body fused to GalR1 C-terminus; inhibition, % at 3 µM; 0.44% of 360,000 active;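 active = inhibition above the screen-wide average plus 3 SD, cut at about 13% in these data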;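 also: forskolin and galanin both at EC90 stimulate the cells; cAMP rise reported by CNG channel membrane potential dye signal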
Target sequence (O60755 1-299 limits assumed): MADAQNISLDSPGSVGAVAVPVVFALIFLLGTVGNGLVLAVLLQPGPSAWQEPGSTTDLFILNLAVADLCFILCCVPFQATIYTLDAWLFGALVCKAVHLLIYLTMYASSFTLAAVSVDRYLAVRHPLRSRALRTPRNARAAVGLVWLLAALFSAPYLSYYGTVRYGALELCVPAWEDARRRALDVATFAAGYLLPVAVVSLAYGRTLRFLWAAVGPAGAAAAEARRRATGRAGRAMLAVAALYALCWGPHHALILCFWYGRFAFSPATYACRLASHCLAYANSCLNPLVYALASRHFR
NR2E3 ag-1 – agonists of human nuclear receptor NR2E3. GST-NR2E3/biotin-RetCOR TR-FRET, 1536-well. Q9Y5X4. 0.12% of 320,000 active. inhibition of corepressor binding, % at 4.78 µM;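 active = percent inhibition above the cutoff of mean plus 3 SD of all tested compounds, set per screening campaign, cut at about 20% in these data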
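Material: NR2E3–RetCOR corepressor complex / Incubation: Compound–protein incubation for 5 h at 4 °C / Dosing: compound at 4.8 µM, single dose / Detection: time-resolved FRET / Benchmarks: high control biotin, low control 0.6% DMSO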
NR2E3 ag-2 – human photoreceptor-specific nuclear receptor agonism | 0.35% of 360,000 active | Q9Y5X4 | inhibition of corepressor binding, % at 3.98 µM | CHO-S Gal4-NCOR/VP16-NR2E3 two-hybrid, luciferase;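 active = inhibition above the mean of all tested compounds plus 3 SD, cut at about 70% in these data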;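 also: higher means lower luciferase signal from less NR2E3 corepressor binding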
GAA850 FXN act – frataxin GAA850 promoter activation; HEK293 lucGAA850 FXN promoter luciferase reporter, 24 h; percent of 10 µM SAHA response; activation, % at 6 µM; AID 540364; 0.56% of 360,000 active;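 active = activation above the average of all compounds screened plus 3 SD, cutoff fixed separately per campaign, cut at about 7.5% in these data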
V-ATPase pH SP – yeast V-ATPase proton transport regulation. 2% of 980 active. S. cerevisiae pHLuorin cytosolic pH. shares compounds with V-ATPase pHluor. response, % at 10 µM; in the data active = response above about 24%
Numbers stand for hits; . = inactive; / = no result given. An excerpt weighted towards active compounds, which were near 2.2% of everything screened.

SMILES	V-ATPase pHluor	Env fusion inh	GalR3 antagonist	NR2E3 ag-1	NR2E3 ag-2	GAA850 FXN act	V-ATPase pH SP
Cc1cccc(-n2nc([N+](=O)[O-])c(=NC3CCN(Cc4ccccc4)CC3)n2O)c1	12.7	.	.	.	.	.	.
CN1CCN(CCCC(=O)c2ccc(F)cc2)CC1	.	.	.	.	.	.	.
O=C(O)CSc1c(-c2cccs2)[nH]c2ccccc12	.	.	.	.	.	.	/
CCC1(CC)NC(=O)N(CC(=O)OC(C)C(=O)Nc2cc([N+](=O)[O-])ccc2OC)C1=O (stereo not drawn)	10.7	.	.	.	.	.	.
Cc1ccccc1NC(=O)N(CCc1nc2ccccc2[nH]1)Cc1ccccc1	11.5	/	.	.	.	.	.
C[C@@H]1CN([C@H](C)CO)C(=O)Cc2cc(NS(=O)(=O)c3cn(C)cn3)ccc2O[C@@H]1CN(C)Cc1ccc(C(=O)O)cc1	/	.	/	/	/	/	/
O=C(NC(Cc1ccccc1)C(=O)N1CCN(c2ccccn2)CC1)c1ccco1 (stereo not drawn)	12.2	.	.	.	.	.	.
C[C@@H]1CCCCO[C@@H](CN(C)C)[C@H](C)CN([C@H](C)CO)C(=O)c2cc(NC(=O)Nc3ccc(F)cc3)ccc2O1	/	.	/	/	/	/	/
CCCCN1C(=O)/C(=C/C=C2\Oc3ccccc3N2CC)SC1=S	.	.	.	/	.	.	/
Cc1cc(=O)oc2cc(OCC(=O)NC3CC(C)(C)NC(C)(C)C3)ccc12	10.9	.	.	.	.	.	.
CCc1nc(C)cn1S(=O)(=O)c1cc(C)c(OC)cc1C	.	.	.	.	.	.	/
O=C(c1cccnc1)N1CCN(Cc2ccc3ccccc3c2)CC1	10.0	.	.	.	.	.	.
CCOC(=O)Nc1c2ccccc2nc2ccccc12	.	.	.	.	.	.	.
C[C@H](CO)N1C[C@H](C)[C@@H](CN(C)Cc2ccc(Cl)c(Cl)c2)OCCCC[C@H](C)Oc2ccc(NS(=O)(=O)c3cn(C)cn3)cc2C1=O	/	.	/	/	/	/	/
O=C(CCCN1Cc2ccccc2C1)c1ccc(F)cc1	.	/	.	.	.	.	.
Cc1ccc(N2CCN(S(=O)(=O)N3CCCCC3)CC2)cc1C	10.7	.	.	.	.	.	.
CC(C)NS(=O)(=O)c1ccc(OCC(=O)N2CCCC2)cc1	.	.	.	.	.	.	/
CCNC(=O)COC(=O)CCC(=O)c1ccc(F)cc1	.	.	.	.	.	.	.
CCc1cc(=O)oc2cc(OCC(=O)NC3CC(C)(C)NC(C)(C)C3)ccc12	.	.	.	.	.	.	/
CC(C)C(=O)Nc1ccc2c(c1)C(=O)N(C)[C@@H]1CC[C@@H](CC(=O)NCc3ccccc3F)O[C@H]1CO2	/	.	/	/	/	/	/
COc1ccc(-n2ncc3c(N4CCC(C)CC4)ncnc32)cc1	.	.	.	.	.	.	/
COc1cccc(C#Cc2ccc([C@@H]3[C@H](C#N)N(C(=O)C4CCCC4)[C@H]3CO)cc2)c1	/	.	/	/	/	/	/
C1=Cc2ccccc2Nc2ccccc21	11.8	.	.	.	.	.	.
Cc1cc(=O)[nH]c(SCc2ccc(Cl)cc2Cl)n1	.	.	.	.	.	.	/
Cc1c(-n2c(SCC(=O)O)nnc2-c2ccccc2Br)c(=O)n(-c2ccccc2)n1C	7.1	.	.	.	.	.	.
SMILES	V-ATPase pHluor	Env fusion inh	GalR3 antagonist	NR2E3 ag-1	NR2E3 ag-2	GAA850 FXN act	V-ATPase pH SP
Cc1cccc(N2CCN(C(=O)c3cc(=O)[nH]c4ccccc34)CC2)c1C	14.1	.	.	.	.	.	.
CCOC(=O)C1C(=O)N(O)CC1c1cccc(Oc2ccccc2)c1 (stereo not drawn)	12.5	.	.	.	.	.	.
O=C(Nc1ccn(Cc2c(F)c(F)cc(F)c2F)n1)c1cccc(Cn2cc([N+](=O)[O-])cn2)c1	19.2	.	.	.	.	.	.
CCCN1C[C@@H](C)[C@@H](OC)CN(C)C(=O)c2ccc(NC(=O)c3cccc(OC)c3)cc2OC[C@@H]1C	/	.	/	/	/	/	/
CNC[C@@H]1OCCCC[C@@H](C)Oc2ccc(NC(=O)Nc3ccccc3)cc2C(=O)N([C@H](C)CO)C[C@H]1C	/	.	/	/	/	/	/
COc1cc(OC)cc(-c2c(-c3cccs3)c3cc(-c4ccc(CN5CCOCC5)cc4)ccc3n2C)c1	7.8	.	.	/	.	.	.
CN(C)CCC(=O)c1ccc(F)cc1	.	.	.	.	.	.	.
c1ccc(Cn2nnnc2CN2CCN(Cc3ccc4c(c3)OCO4)CC2)cc1	6.8	/	.	.	.	.	.
Nc1c2c(nc3ccccc13)CCCC2	.	.	.	.	.	.	/
N#CCc1c(C#N)c(N)nc(N2CCCC(O)C2)c1C#N (stereo not drawn)	10.8	.	.	.	.	.	.
O=C(N[C@@H]1CC[C@H](CC(=O)N2CCC(Cc3ccccc3)CC2)O[C@H]1CO)c1cnccn1	/	.	/	/	/	/	/
CCC(=O)N(C)C[C@H]1Oc2cc(C#CC(C)(C)O)ccc2S(=O)(=O)N([C@H](C)CO)C[C@@H]1C	/	.	/	/	/	/	/
C=CCOC(=O)c1oc(COC[C@@H](NC(=O)N(C)Cc2ccccc2)c2ccccc2)c(C(=O)OC)c1C(=O)OC	/	.	/	/	/	/	/
CCCCCCOC(=O)C[N+](C)(C)CCOC1CC2CCC1(C)C2(C)C (stereo not drawn)	11.9	.	.	.	.	.	.
Cc1ccc(S(=O)(=O)Nc2ccc3c(c2)C(=O)N([C@H](C)CO)C[C@H](C)[C@@H](CN(C)C(=O)Cc2ccccc2)OCCCC[C@@H](C)O3)cc1	/	.	/	/	/	/	/
CCOC(=O)C1(Cc2cccc(OC)c2)CCN(CC(O)CO)CC1 (stereo not drawn)	.	.	.	.	.	.	/
COc1cccc(C2=NOC(C(=O)Nc3ccc(C(C)=O)cc3)C2)c1 (stereo not drawn)	12.5	.	.	.	.	.	.
CC1CCc2c(sc3ncn(Cc4ccc(C(=O)O)cc4)c(=O)c23)C1 (stereo not drawn)	6.6	.	.	.	.	.	.
Cc1nn(C)cc1NC(=O)C[C@H]1CC[C@@H]2[C@@H](COc3ccc(NC(=O)C(C)C)cc3C(=O)N2C)O1	/	.	/	/	/	/	/
C[C@H](NC(=O)C[C@H]1C[C@@H]2c3cc(NS(C)(=O)=O)ccc3O[C@@H]2[C@H](CO)O1)c1ccccc1	/	.	/	/	/	/	/
CCN1[C@H](C(=O)N(C)C)[C@@H](CO)[C@@H]2Cn3c(ccc(-c4cccc(C(=O)N(C)C)c4)c3=O)[C@@H]21	/	.	/	/	/	/	/
O=C(NC1=NCCS1)c1cccc(F)c1	.	.	.	.	.	.	.
Cn1cnc(S(=O)(=O)N2C[C@@H](O)COC[C@@H]3O[C@@H](CC(=O)NC4Cc5ccccc5C4)CC[C@H]32)c1	/	.	/	/	/	/	/
C[C@H]1CN([C@@H](C)CO)S(=O)(=O)c2ccc(-c3cncnc3)cc2O[C@@H]1CN(C)C(=O)c1cccc(F)c1	/	.	/	/	/	/	/
C[C@@H]1CN([C@H](C)CO)C(=O)Cc2cc(NC(=O)Cc3cn(C)c4ccccc34)ccc2O[C@@H]1CN(C)C(=O)Nc1ccc(F)cc1	/	.	/	/	/	/	/
